Assay results pooled from the literature.
Lines come from different studies, so protocols differ.
Target: High affinity nerve growth factor receptor (NTRK1, Homo sapiens, UniProt P04629)

SMILES | test | conditions | measurement | result
COc1ccc2[nH]c3c4[nH]c5ccc(OC)cc5c4c4c(c3c2c1)C(=O)NC4=O | binding, competition with immobilised ligand | 1 µM | remaining binding | 40%
CCCCC(=O)Nc1ccc(-c2ccc3ncn(CCC)c(=O)c3c2)cn1 | binding, competition with immobilised ligand | 0.5 µM | remaining binding | 99%
C=CC(=O)N1CCC([C@@H]2CCNc3c(C(N)=O)c(-c4ccc(Oc5ccccc5)cc4)nn32)CC1 | cell-free assay | 1 µM | inhibition | 47%
C[C@H]1CC[C@H](n2c3cnccc3c3cnc(Nc4ccc5c(n4)CCN(C(=O)CO)C5)nc32)CC1 | cell-free assay, competition with immobilised ligand | 1 µM | remaining binding | 18%
C1=C/COCc2cc(ccc2OCCN2CCCC2)Nc2nccc(n2)-c2cccc(c2)COC/1 | binding | 0.1 µM | remaining binding | 10%
CN(C)C(=O)c1cc2cnc(Nc3ccc(-c4ccc5c(=O)cc(N6CCOCC6)oc5c4)cc3)nc2n1C1CCCC1 | binding, competition with immobilised ligand | 1 µM | remaining binding | 3.7%
N#Cc1ccc(NC(=O)Nc2ccccc2)cc1 | cell-free assay, competition with immobilised ligand | 25 µM | remaining binding | 55%
COc1ccc2oc(-c3ccc4nc(N)oc4c3)c/c(=N\c3ccccc3NC(=O)CCN)c2c1 | binding | 1 µM | remaining binding | 88%
CO[C@@H]1[C@H](N(C)C(=O)c2ccccc2)C[C@H]2O[C@]1(C)n1c3ccccc3c3c4c(c5c6ccccc6n2c5c31)C(=O)NC4 | enzyme activity, inhibitor | 1 µM | inhibition | 98%
